The source made the active and inactive calls.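 The calls were made as follows, unless noted: active = fluorescence slope after compound addition differing from the mean of all tested samples at 99.7% confidence, mostly higher but some lower; inactive = the rest.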

Consider seven compounds from PubChem BioAssay.

A short description of experiment [1]: inhibitors of TNFa-induced NFkB p65 translocation, primary screen, imaging, HUVEC, MLSMR starter and 10KST1 sets (AID 438;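 active = inhibition above 20% together with a positive visual image hit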;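 also: compound added about 3h40 before a 20 min TNFalpha stimulation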;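 as to inhibition: signal is the nuclear over cytoplasmic p65 intensity ratio per well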). As to conditions: HUVEC TNFa-induced p65 nuclear translocation; cell count: measured here: nuclei count (cytotoxicity indicator), at 2.08 µM; inhibition: at 2 µM, stronger effect = higher value, 0% TNFa-plus-vehicle, 100% no-TNFa wells.
Experiment [2] is described as follows: endothelial E-selectin expression blockers – imaging, HUVEC, immunofluorescence, MLSMR starter and 10KST1 sets, primary screen (AID 487;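 active = visually confirmed hit in the image check and inhibition above 20%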;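 as to inhibition: signal is fraction of cell area covered by stained E-selectin grains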;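 as to nuclei count: 100% = median nuclei count of all wells on the same plate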). As to conditions: HUVEC TNFalpha-induced E-selectin immunofluorescence imaging, at 2 µM; inhibition: stronger effect = higher value; nuclei count: measured here: cell number, toxicity.
Experiment [3] in a line: Primary imaging screen for DUSP6 inhibitors that restore phospho-Erk in transfected HeLa cells, chemical complementation (AID 609;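 active = compounds giving at least 50% inhibition in the cell-based MKP-3 phosphatase rescue imaging test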;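 as to inhibition: phospho-Erk level distribution per well compared with pooled transfected vehicle control wells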). As to conditions: HeLa MKP-3 transfected, phospho-Erk imaging KS statistic, at 10 µM, cells stimulated with TPA for 15 min.
The target of experiment [4] is Dual specificity protein phosphatase 6 (Homo sapiens) (UniProt Q16828). The experiment is described as above. As to conditions: HeLa MKP-3 transfected, phospho-Erk imaging KS statistic; at 10 µM; stronger effect = higher value; cells stimulated with TPA for 15 min.
Dual specificity protein phosphatase 6 (Homo sapiens), sequence (Q16828 whole entry, looked up): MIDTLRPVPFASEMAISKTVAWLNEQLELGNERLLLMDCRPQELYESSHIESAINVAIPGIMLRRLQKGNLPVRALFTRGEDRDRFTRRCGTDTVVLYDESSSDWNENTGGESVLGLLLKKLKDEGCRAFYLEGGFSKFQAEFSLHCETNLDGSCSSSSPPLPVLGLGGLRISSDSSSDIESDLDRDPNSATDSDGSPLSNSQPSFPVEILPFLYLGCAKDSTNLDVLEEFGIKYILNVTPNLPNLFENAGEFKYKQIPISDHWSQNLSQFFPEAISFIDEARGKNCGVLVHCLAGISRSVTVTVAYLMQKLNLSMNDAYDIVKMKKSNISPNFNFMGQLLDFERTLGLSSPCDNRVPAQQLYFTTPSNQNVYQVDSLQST
Experiment [5] deals with Voltage-gated potassium channel subunit beta-2 (Rattus norvegicus) (UniProt P62483). Kind of experiment: inhibitors of rat Kvbeta2 reductase activity – biochemical, NADPH fluorescence, primary screen (AID 622;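 active = fluorescence slope higher than the sample average by over 3 SD, cut at about -0.22 in these data, passing the limit was not always enough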;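 also: slope of raw intensity against log time taken from 70 to 1610 s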). As to conditions: recombinant KvBeta, 4-cyanobenzaldehyde reduction, at 10 µM, stronger effect = higher value.
Voltage-gated potassium channel subunit beta-2 (Rattus norvegicus), sequence (P62483 whole entry, looked up): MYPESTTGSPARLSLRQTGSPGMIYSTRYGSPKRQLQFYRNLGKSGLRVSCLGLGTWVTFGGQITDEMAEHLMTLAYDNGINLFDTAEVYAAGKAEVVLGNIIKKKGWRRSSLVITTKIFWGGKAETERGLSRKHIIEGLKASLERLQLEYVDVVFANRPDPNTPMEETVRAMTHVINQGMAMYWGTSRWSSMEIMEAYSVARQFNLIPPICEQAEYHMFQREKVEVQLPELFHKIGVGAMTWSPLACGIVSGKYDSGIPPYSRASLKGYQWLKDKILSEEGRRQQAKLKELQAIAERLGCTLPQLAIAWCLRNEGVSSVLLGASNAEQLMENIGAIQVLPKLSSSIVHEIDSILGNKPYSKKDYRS
Experiment [6] shares this target. Briefly: enhancers of rat Kvbeta2 NADPH turnover – biochemical, NADPH fluorescence, primary screen (AID 623;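 active = NADPH fluorescence slope more negative than the mean of all samples by about 3 SD, 99.7% confidence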;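 also: fluorescence intensity change per second fitted from 20 to 320 s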). As to conditions: Recombinant KvBeta, NADPH fluorescence decrease slope, 10 min; at 10 µM; stronger effect = lower value.
For experiment [7], the target named is Muscarinic acetylcholine receptor M4 (Homo sapiens) (UniProt P08173). Kind of experiment: M4-linked GIRK flux change, two-sided – cell-based, HEK293 M4/GIRK, thallium flux, BTC-AM, M4 allosteric agonist project, primary screen (AID 625).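 Also: thallium influx through GIRK channels coupled to M4 in HEK293 cells with BTC-AM dye.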 As to conditions: at 10 µM, actives lie on both sides. A digest of the protocol:
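Material – HEK293 cells with M4 receptor and GIRK channels · Buffer or medium – pH 7.3 thallium assay buffer · Doses – one dose, 10 µM final · Timing – cells overnight at 37 °C, BTC-AM loading 1 h, reads 2 min total · Measured by – kinetic fluorescence with BTC-AM dye · Controls – carbachol and DMSO controls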

Experiment [8] is described as follows: inhibitors of larval lipid processing in zebrafish, primary screen, whole organism, PED6 fluorescence, gall bladder and intestine (AID 686;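 active = a full or partial loss of lipid-probe fluorescence in the fish gall bladder, intestine or both, judged by eye; inactive = no fluorescence loss, or compound toxic to the fish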;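 also: larvae 5 to 7 days old with five fish per well; signal comes from phospholipase A2 cleavage of quenched PED6 carried via bile; overnight exposure to compound and PED6 before scoring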). As to conditions: Zebrafish larvae PED6 lipid processing, fluorescence scoring; screened at 20 µM (by protocol). Summed up:
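system = live zebrafish larvae aged 5-7 days, whole organism | probe or stimulus = ingested quenched lipid PED6 at 100 nM | doses = 20 µM single dose | timing = overnight exposure | detection = fluorescence microscopy with visual scoring of gall bladder and intestine | read-out = visual per-well fluorescence inhibition score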

Experiment [9] in a line: loss of swimming-algae plug formation – whole organism, Chlamydomonas reinhardtii, WT vs cilia-less mutant, absorbance, 96-well, primary screen (AID 463189;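 active = inhibition at or above 50% relative to wild type and mutant plate controls; inactive = inhibition below 50%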;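 also: 0% = wild type cc124 cells in DMSO and 100% = ciliumless bld1 mutant cells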). As to conditions: Chlamydomonas reinhardtii gravitaxis, OD600 absorbance, 2 days; at 10 µM; stronger effect = higher value.
The mark [10] stands for this setting: measured here: cell density z-score.
[11] abbreviates: measured here: nuclear c-Myc green intensity z-score.
The mark [12] stands for this setting: measured here: nuclear pErk red intensity z-score, stronger effect = higher value.

Muscarinic acetylcholine receptor M4 (Homo sapiens), sequence (P08173 whole entry, looked up): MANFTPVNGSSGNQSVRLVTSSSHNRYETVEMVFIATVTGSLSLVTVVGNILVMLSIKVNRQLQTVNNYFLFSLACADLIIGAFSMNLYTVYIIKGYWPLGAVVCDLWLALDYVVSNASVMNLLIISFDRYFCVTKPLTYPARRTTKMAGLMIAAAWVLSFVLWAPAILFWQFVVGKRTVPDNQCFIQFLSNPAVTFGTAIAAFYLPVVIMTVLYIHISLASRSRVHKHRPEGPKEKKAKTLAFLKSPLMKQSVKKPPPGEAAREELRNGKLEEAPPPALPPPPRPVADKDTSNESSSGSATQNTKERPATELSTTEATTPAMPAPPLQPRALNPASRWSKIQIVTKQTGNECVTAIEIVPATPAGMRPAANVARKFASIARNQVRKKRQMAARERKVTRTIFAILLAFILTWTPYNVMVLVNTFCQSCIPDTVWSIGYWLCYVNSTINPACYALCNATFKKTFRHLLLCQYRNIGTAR

One may read the inhibition as the relative decrease from the control value, in per cent. For the compound `COc1cc2nc(-c3ccccc3)nc(N3CCCC3)c2cc1OC`, the cell count in experiment [1] came out at 397. The inhibition was -11.2% (inactive) in experiment [1], -164% (inactive) in experiment [2], 1.42% (inactive) in [4] and 17.6% (inactive) in [9]. In experiment [2], the nuclei count was 154%. Also, the results for the z-score in experiment [3] (setting [10]), in experiment [3] (setting [11]) and in experiment [3] (setting [12]) were 0.13, -0.48 and 0.0689, respectively. Moreover, the figures for the fluorescence slope in experiment [5] and in experiment [7] were -0.433 (inactive) and 0.00381 (inactive), respectively. For the same compound, the NADPH fluorescence slope in [6] is -0.000105 (inactive). Further, the call in experiment [8] was inactive.
Consider `O=C1CCCN1c1ccc(S(=O)(=O)NCc2ccco2)cc1`, for which, in experiment [1], the cell count came out at 702. Moreover, the inhibition is 3.6% (inactive) in [1], -53.1% (inactive) in experiment [2], 15.9% (inactive) in experiment [4] and 15.5% (inactive) in [9]. For the same compound, in experiment [2], the nuclei count was determined as 180%. Also, the results for the z-score in [3] (setting [10]), in [3] (setting [11]) and in [3] (setting [12]) were 0.977, -0.343 and 1.6, respectively. Moreover, the results for the fluorescence slope in experiment [5] and in experiment [7] were -0.489 (inactive) and 0.00466 (inactive), respectively. For the same compound, in experiment [6], the NADPH fluorescence slope is -3.7e-05 (inactive). For the same compound, the result in experiment [8] was inactive.
For `Cn1c(=O)c2c(nc(NCc3ccco3)n2CCc2ccccc2)n(C)c1=O`, the cell count in [1] was determined as 605. Moreover, the inhibition in experiment [1] is 6% (inactive); in experiment [2], -74.4% (inactive); in experiment [4], 1.98% (inactive); in experiment [9], 33.1% (inactive). For the same compound, the nuclei count in [2] was 121%. Moreover, the z-score in [3] (setting [10]) was -0.322; in experiment [3] (setting [11]), -0.952; in experiment [3] (setting [12]) it was 1.19. The fluorescence slope in [5] was -0.524 (inactive); in experiment [7] it was 0.00721 (inactive). Also, the NADPH fluorescence slope in experiment [6] was -6e-05 (inactive). In addition, the compound was classed as inactive in experiment [8].
For the compound `CCCCOC(=O)c1ccc(NC(=O)CSc2nncn2C)cc1`, the cell count in [1] was determined as 507. Also, the inhibition in experiment [1] is -8.4% (inactive); in [2] it was -82.5% (inactive); in experiment [4], -0.624% (inactive); in [9], 5.5% (inactive). In experiment [2], this compound displayed a nuclei count of 168%. Further, the z-score in experiment [3] (setting [10]) is -0.268; in [3] (setting [11]), -0.273; in experiment [3] (setting [12]), 0.565. In addition, the figures for the fluorescence slope in experiment [5] and in experiment [7] were -0.456 (inactive) and 0.00538 (inactive), respectively. In experiment [6], the NADPH fluorescence slope was -6.8e-05 (inactive). In [8], the call was inactive.
Consider `Cn1c(=O)c2c(nc(NCCCO)n2Cc2cccc(C(F)(F)F)c2)n(C)c1=O`, for which, in [1], the cell count is 652. Moreover, the inhibition was -11.8% (inactive) in [1], -70% (inactive) in experiment [2], -5.95% (inactive) in [4] and -3.98% (inactive) in experiment [9]. The compound further registered a nuclei count in [2] of 95.4%. Besides, the z-score in [3] (setting [10]) was -1.68; in experiment [3] (setting [11]), -0.0388; in experiment [3] (setting [12]), 0.32. The fluorescence slope in experiment [5] is -0.492 (inactive); in experiment [7] it was 0.00722 (inactive). In addition, in experiment [6], the NADPH fluorescence slope was -6.8e-05 (inactive). Also, in experiment [8], the compound was called inactive.
For the compound `CN1CCc2c(C#N)c(N3CCCCC3)nc(N3CCOCC3)c2C1`, the cell count in experiment [1] stood at 534. In addition, the inhibition in [1] is -9.2% (inactive); in experiment [2] it was -129% (inactive); in experiment [4], -0.584% (inactive); in experiment [9], 4.52% (inactive). Further, in experiment [2], the nuclei count came to 127%. Also, the z-score in [3] (setting [10]) was 0.848; in experiment [3] (setting [11]) it was -1.39; in experiment [3] (setting [12]) it was 0.568. The fluorescence slope is -0.418 (inactive) in experiment [5] and 0.00417 (inactive) in experiment [7]. Further, the NADPH fluorescence slope in experiment [6] is -5.8e-05 (inactive). For the same compound, the call in experiment [8] was inactive.
Regarding `Cc1cc(NCCNC2=CC(=O)CCC2)nc2ccccc12`, the cell count in experiment [1] turned out to be 473. Besides, the inhibition is -10.2% (inactive) in experiment [1], -41.3% (inactive) in experiment [2], -3.97% (inactive) in experiment [4] and -12.8% (inactive) in experiment [9]. In experiment [2], this compound had a nuclei count of 148%. In addition, the z-score is -0.963 in experiment [3] (setting [10]), 1.28 in experiment [3] (setting [11]) and -0.176 in experiment [3] (setting [12]). Moreover, the fluorescence slope in [5] is -0.431 (inactive); in experiment [7], 0.0072 (inactive). The NADPH fluorescence slope in experiment [6] was -4.6e-05 (inactive). Besides, the call in [8] was inactive.
